Results reported in ChEMBL document CHEMBL4725283, “Selective Peptidomimetic Inhibitors of NTMT1/2: Rational Design, Synthesis, Characterization, and Crystallographic Studies” (J Med Chem, 2020).

Legend:
Homo sapiens [1] = organism: Homo sapiens; assay: Selectivity for human NTMT2 over human DNMT3b/3L at 100 uM
Summary of the method: (§1)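 Single-point panel screen against 41 PKMTs, PRMTs, DNMTs and NTMT1/2. Each compound was tested at 100 µM, in duplicate (n=2).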

Homo sapiens [2] = organism: Homo sapiens; assay: Selectivity for human NTMT1 over human EZH1 complex at 100 uM
Summary of the method: (§2)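 Panel of 41 PKMTs, PRMTs, DNMTs and NTMT1/2, tested at 100 µM compound in duplicate (n=2).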

Homo sapiens [3] = organism: Homo sapiens; assay: Selectivity for human NTMT1 over human SET1b complex at 100 uM; summary of the method: as §2
Homo sapiens [4] = organism: Homo sapiens; assay: Selectivity for human NTMT2 over human EZH2 complex at 100 uM; summary of the method: as §1
Homo sapiens [5] = organism: Homo sapiens; assay: Selectivity for human NTMT2 over human DNMT1 at 100 uM; summary of the method: as §1
Homo sapiens [6] = organism: Homo sapiens; assay: Selectivity for human NTMT2 over human MLL3 complex at 100 uM; summary of the method: as §1
Homo sapiens [7] = organism: Homo sapiens; assay: Selectivity for human NTMT2 over human DOT1L at 100 uM; summary of the method: as §1
Homo sapiens [8] = organism: Homo sapiens; assay: Selectivity for human NTMT1 over human EZH2 complex at 100 uM; summary of the method: as §2
Homo sapiens [9] = organism: Homo sapiens; assay: Selectivity for human NTMT1 over human ASH1L at 100 uM; summary of the method: as §2
Homo sapiens [10] = organism: Homo sapiens; assay: Selectivity for human NTMT1 over human DNMT3b at 100 uM; summary of the method: as §2
Homo sapiens [11] = organism: Homo sapiens; assay: Selectivity for human NTMT1 over human G9a at 100 uM; summary of the method: as §2
Homo sapiens [12] = organism: Homo sapiens; assay: Selectivity for human NTMT1 over human DNMT3a at 100 uM; summary of the method: as §2
Homo sapiens [13] = organism: Homo sapiens; assay: Selectivity for human NTMT2 over human PRDMT4 at 100 uM; summary of the method: as §1
Homo sapiens [14] = organism: Homo sapiens; assay: Selectivity for human NTMT1 over human EZH2 complex Y641F mutant at 100 uM; summary of the method: as §2
Homo sapiens [15] = organism: Homo sapiens; assay: Selectivity for human NTMT1 over human MLL2 complex at 100 uM; summary of the method: as §2
Homo sapiens [16] = organism: Homo sapiens; assay: Selectivity for human NTMT1 over GST-tagged human METTL21A at 100 uM; summary of the method: as §2
Homo sapiens [17] = organism: Homo sapiens; assay: Selectivity for human NTMT2 over human SET8 at 100 uM; summary of the method: as §1
Homo sapiens [18] = organism: Homo sapiens; assay: Selectivity for human NTMT2 over human PRDMT6 at 100 uM; summary of the method: as §1
Homo sapiens [19] = organism: Homo sapiens; assay: Selectivity for human NTMT1 over human PRDMT8 at 100 uM; summary of the method: as §2
Homo sapiens [20] = organism: Homo sapiens; assay: Selectivity for human NTMT2 over human SETD2 at 100 uM; summary of the method: as §1
Homo sapiens [21] = organism: Homo sapiens; assay: Selectivity for human NTMT2 over human SET7/9 at 100 uM; summary of the method: as §1
Homo sapiens [22] = organism: Homo sapiens; assay: Selectivity for human NTMT2 over human EZH1 complex at 100 uM; summary of the method: as §1
Homo sapiens [23] = organism: Homo sapiens; assay: Selectivity for human NTMT2 over human EZH2 complex Y641F mutant at 100 uM; summary of the method: as §1
Homo sapiens [24] = organism: Homo sapiens; assay: Selectivity for human NTMT1 over human PRDM9 at 100 uM; summary of the method: as §2
Homo sapiens [25] = organism: Homo sapiens; assay: Selectivity for human NTMT2 over GST-tagged human METTL21A at 100 uM; summary of the method: as §1
Homo sapiens [26] = organism: Homo sapiens; assay: Selectivity for human NTMT2 over human NSD2 at 100 uM; summary of the method: as §1
Homo sapiens [27] = organism: Homo sapiens; assay: Selectivity for human NTMT1 over human MLL4 complex at 100 uM; summary of the method: as §2
[28] = target: T1, Histone-lysine N-methyltransferase EHMT2 (Homo sapiens, UniProt Q96KQ7); assay: Inhibition of human His-tagged G9a (913 to 1193 residues) expressed in Escherichia coli BL21-CodonPlus(DE3)-RIL using H3-21 peptide as substrate preincubated for 10 mins in presence of SAM followed by substrate addition by fluorescence assay
T1 sequence (Q96KQ7 whole entry): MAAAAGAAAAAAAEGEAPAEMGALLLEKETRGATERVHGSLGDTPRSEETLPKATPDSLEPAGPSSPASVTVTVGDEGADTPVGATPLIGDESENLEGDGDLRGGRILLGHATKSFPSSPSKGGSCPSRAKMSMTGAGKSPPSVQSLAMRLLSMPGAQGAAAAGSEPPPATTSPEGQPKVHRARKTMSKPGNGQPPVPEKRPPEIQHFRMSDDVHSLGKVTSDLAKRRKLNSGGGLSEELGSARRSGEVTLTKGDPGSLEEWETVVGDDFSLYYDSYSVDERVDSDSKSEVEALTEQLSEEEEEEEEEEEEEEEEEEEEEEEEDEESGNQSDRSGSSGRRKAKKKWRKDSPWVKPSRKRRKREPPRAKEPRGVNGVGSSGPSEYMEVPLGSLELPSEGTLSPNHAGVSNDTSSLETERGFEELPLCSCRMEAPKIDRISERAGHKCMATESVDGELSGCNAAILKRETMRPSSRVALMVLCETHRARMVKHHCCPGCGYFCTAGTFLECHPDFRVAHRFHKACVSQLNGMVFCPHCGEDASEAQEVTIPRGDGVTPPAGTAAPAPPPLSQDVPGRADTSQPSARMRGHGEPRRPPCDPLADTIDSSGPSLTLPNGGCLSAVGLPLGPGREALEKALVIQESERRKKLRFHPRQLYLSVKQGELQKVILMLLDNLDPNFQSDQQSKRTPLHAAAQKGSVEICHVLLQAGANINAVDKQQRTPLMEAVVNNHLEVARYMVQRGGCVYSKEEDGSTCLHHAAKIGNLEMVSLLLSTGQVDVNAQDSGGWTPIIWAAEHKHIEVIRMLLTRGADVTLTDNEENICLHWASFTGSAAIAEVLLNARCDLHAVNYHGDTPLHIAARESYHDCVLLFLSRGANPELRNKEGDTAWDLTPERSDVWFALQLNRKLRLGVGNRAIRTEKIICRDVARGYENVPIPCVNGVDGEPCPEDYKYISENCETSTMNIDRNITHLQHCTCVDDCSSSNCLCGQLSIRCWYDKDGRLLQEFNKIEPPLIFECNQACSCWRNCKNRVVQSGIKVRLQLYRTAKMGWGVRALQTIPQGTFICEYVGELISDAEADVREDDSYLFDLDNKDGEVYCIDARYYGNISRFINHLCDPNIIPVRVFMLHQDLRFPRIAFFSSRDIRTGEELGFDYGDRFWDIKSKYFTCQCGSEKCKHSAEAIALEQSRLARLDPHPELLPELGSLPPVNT

Homo sapiens [29] = organism: Homo sapiens; assay: Selectivity for human NTMT2 over human MLL2 complex at 100 uM; summary of the method: as §1
[30] = Drug penetration in human HCT116 cells at 100 uM by MALDI-MS analysis; type: ADME, cell-based; conditions: hct-116, 100 µM
Summary of the method: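 HCT116 cells in McCoy's 5A with 10% FBS and 1% antibiotic-antimycotic, seeded at 0.1 × 10^6 cells/mL in 24-well plates and held overnight at 37 °C, 5% CO2. Compound added for the specified time, with TAT peptide as control. Cells washed three times with PBS, lysed by two snap-freezes in liquid nitrogen, and the lysate checked for compound by MALDI with DHB matrix.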

Homo sapiens [31] = organism: Homo sapiens; assay: Selectivity for human NTMT2 over human SET1b complex at 100 uM; summary of the method: as §1
Homo sapiens [32] = organism: Homo sapiens; assay: Selectivity for human NTMT1 over human SET7/9 at 100 uM; summary of the method: as §2
Homo sapiens [33] = organism: Homo sapiens; assay: Selectivity for human NTMT2 over human NSD2 T1150A mutant at 100 uM; summary of the method: as §1
Homo sapiens [34] = organism: Homo sapiens; assay: Selectivity for human NTMT1 over human PRDMT4 at 100 uM; summary of the method: as §2

`N=C(N)NCCC[C@H](NC(=O)[C@H](CCCCN)NC(=O)[C@@H]1CCCN1C(=O)Cc1ccc(O)cc1)C(N)=O` showed a Selectivity ratio (Homo sapiens [1]) greater than 100, a Selectivity ratio (Homo sapiens [2]) greater than 100 and a Selectivity ratio (Homo sapiens [3]) greater than 100. The Selectivity ratio (Homo sapiens [4]) was greater than 100, the Selectivity ratio (Homo sapiens [5]) was greater than 100 and the Selectivity ratio (Homo sapiens [6]) was greater than 100. For the same molecule, the Selectivity ratio (Homo sapiens [7]) was greater than 100, the Selectivity ratio (Homo sapiens [8]) was greater than 100 and the Selectivity ratio (Homo sapiens [9]) was greater than 100. For the same molecule, the Selectivity ratio (Homo sapiens [10]) was greater than 100, the Selectivity ratio (Homo sapiens [11]) was greater than 100 and the Selectivity ratio (Homo sapiens [12]) was greater than 100. The Selectivity ratio (Homo sapiens [13]) was greater than 100, the Selectivity ratio (Homo sapiens [14]) was greater than 100 and the Selectivity ratio (Homo sapiens [15]) was greater than 100. For the same molecule, the Selectivity ratio (Homo sapiens [16]) was greater than 100, the Selectivity ratio (Homo sapiens [17]) was greater than 100 and the Selectivity ratio (Homo sapiens [18]) was greater than 100. For the same molecule, the Selectivity ratio (Homo sapiens [19]) was greater than 100, the Selectivity ratio (Homo sapiens [20]) was greater than 100 and the Selectivity ratio (Homo sapiens [21]) was greater than 100. It also gave a Selectivity ratio (Homo sapiens [22]) greater than 100, a Selectivity ratio (Homo sapiens [23]) greater than 100 and a Selectivity ratio (Homo sapiens [24]) greater than 100. For the same molecule, the Selectivity ratio (Homo sapiens [25]) was greater than 100, the Selectivity ratio (Homo sapiens [26]) was greater than 100 and the Selectivity ratio (Homo sapiens [27]) was greater than 100. The IC50 [28] was greater than 100 µM, the Selectivity ratio (Homo sapiens [29]) was greater than 100 and the Drug uptake [30] was “Not Active”. For the same molecule, the Selectivity ratio (Homo sapiens [31]) was greater than 100, the Selectivity ratio (Homo sapiens [32]) was greater than 100 and the Selectivity ratio (Homo sapiens [33]) was greater than 100. The Selectivity ratio (Homo sapiens [34]) was greater than 100.
